Measured values published in ChEMBL document CHEMBL1145036, “Inhibition of papilloma formation by analogues of 7,8-dihydroretinoic acid” (2003).
Several values for one entry are separate records, joined by “and”; a condition that tells them apart may be missing. Equal values may be shown once.

Assays:
Mus musculus [1] = species: Mus musculus; assay: Antitumor activity in CD-1 female mouse skin Papilloma assay; assay type: functional
How it was run: (§1)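 CD-1 female mice. Initiation with DMBA (0.2 μmol in 0.2 mL acetone) on shaved dorsal skin. Promotion began 14 days later with TPA (10 nmol in acetone) twice weekly. Retinoid applied topically in 0.2 mL acetone to the same area. Dose-response used 137.7/135.7, 45.9, 15.3 or 5.1 nmol. Papillomas counted per mouse at day 83–89 after promotion start. Tumor-free mice also recorded. ED50 derived from the dose-response.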

Mus musculus [2] = species: Mus musculus; assay: Antitumor activity in CD-1 female mouse skin Papilloma assay at 15.3 nmol dose; assay type: functional; how it was run: as §1
[3] = molecular target: T1, Retinoic acid receptor alpha (Mus musculus) (UniProt P11416); assay: Inhibition of [3H]-retinoic acid binding to murine retinoic acid receptor RAR alpha; parameters: concentration or dose not given beside the values; settings: concentration not given here
T1 sequence (whole entry): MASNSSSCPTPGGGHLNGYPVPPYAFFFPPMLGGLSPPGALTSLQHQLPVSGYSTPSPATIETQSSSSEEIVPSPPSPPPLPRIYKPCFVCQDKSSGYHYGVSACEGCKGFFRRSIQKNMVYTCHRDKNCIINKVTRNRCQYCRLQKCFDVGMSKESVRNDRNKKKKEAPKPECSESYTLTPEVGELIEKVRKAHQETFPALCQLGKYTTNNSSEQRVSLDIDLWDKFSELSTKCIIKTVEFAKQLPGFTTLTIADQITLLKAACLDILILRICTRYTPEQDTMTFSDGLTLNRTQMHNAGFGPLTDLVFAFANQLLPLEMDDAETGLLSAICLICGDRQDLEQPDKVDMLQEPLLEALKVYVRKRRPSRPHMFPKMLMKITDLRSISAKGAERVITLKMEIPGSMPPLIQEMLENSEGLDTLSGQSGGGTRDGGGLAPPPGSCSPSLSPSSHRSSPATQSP
How it was run: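 RARα binding: inhibition of tritiated retinoic acid binding by a 200-fold molar excess of unlabeled retinoid, expressed as percent inhibition.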

Mus musculus [4] = species: Mus musculus; assay: Antitumor activity in CD-1 female mouse skin Papilloma assay at 135.7 nmol dose; assay type: functional; how it was run: as §1
Mus musculus [5] = species: Mus musculus; assay: Antitumor activity in CD-1 female mouse skin Papilloma assay at 45.9 nmol dose; assay type: functional; how it was run: as §1
Mus musculus [6] = species: Mus musculus; assay: Antitumor activity in CD-1 female mouse skin Papilloma assay at 5.1 nmol dose; assay type: functional; how it was run: as §1

Structure (SMILES)	ED50 (Mus musculus [1]) [nmol]	inhibition [3] [%]	further results
CC1=C(/C=C/C(C)=C/C=C/C(C)=C/C(=O)O)C(C)(C)CCC1 [TRETINOIN]	5.2	–	Control (Mus musculus [2]): 8%
CC(/C=C/C=C(\C)C(=O)Nc1c(C)cc(C)cc1C)=C\C(=O)O	> 100	–	–
CC(/C=C/C=C(\C)COc1cc(C)cc(C)c1C)=C\C(=O)O	27	30	Control (Mus musculus [4]): 10%; Control (Mus musculus [2]): 66%; No. of tumors/mouse (Mus musculus [2]): 22 and 9.2; Control (Mus musculus [5]): 36%; No. of tumors/mouse (Mus musculus [5]): 15 and 5; Control (Mus musculus [6]): 89%; No. of tumors/mouse (Mus musculus [6]): 29 and 12.4
CC(/C=C/C=C(\C)COc1ccc(C(C)(C)C)cc1C(C)(C)C)=C\C(=O)O	> 45.9	5	–
CCOC(=O)/C=C(C)/C=C/C=C(C)/C=C/c1c(C)cc(OC)c(C)c1C [ETRETINATE]	7.2	–	–
CC(/C=C/C=C(\C)C(=O)Nc1ccc(C(C)(C)C)cc1C(C)(C)C)=C\C(=O)O	> 100	0	–
CC(/C=C/C=C(\C)COc1c(Cl)cc(F)cc1Cl)=C\C(=O)O	> 100	–	–
COc1ccc(OC/C(C)=C/C=C/C(C)=C/C(=O)O)c(C(C)(C)C)c1	> 100	25	–
COC(=O)/C=C(C)/C=C/C=C(\C)C(=O)Nc1ccc(C(C)(C)C)cc1C(C)(C)C	> 100	–	–
COc1cc(NC(=O)/C(C)=C/C=C/C(C)=C/C(=O)O)cc(OC)c1	> 45.9	–	–
CC(/C=C/C=C(\C)C(=O)Nc1c(C)cc(C(C)(C)C)cc1C(C)(C)C)=C\C(=O)O	–	15	–
CC(/C=C/C=C(\C)COc1ccc(F)cc1C)=C\C(=O)O	45.9	0	–
CC(/C=C/C=C(\C)COc1c(C)cc(C)cc1C)=C\C(=O)O	60	30	–
